Columns and labels:
[1] = biological target: T1, Prostaglandin G/H synthase 2 (Homo sapiens, UniProt P35354)
T1 sequence (P35354 whole entry): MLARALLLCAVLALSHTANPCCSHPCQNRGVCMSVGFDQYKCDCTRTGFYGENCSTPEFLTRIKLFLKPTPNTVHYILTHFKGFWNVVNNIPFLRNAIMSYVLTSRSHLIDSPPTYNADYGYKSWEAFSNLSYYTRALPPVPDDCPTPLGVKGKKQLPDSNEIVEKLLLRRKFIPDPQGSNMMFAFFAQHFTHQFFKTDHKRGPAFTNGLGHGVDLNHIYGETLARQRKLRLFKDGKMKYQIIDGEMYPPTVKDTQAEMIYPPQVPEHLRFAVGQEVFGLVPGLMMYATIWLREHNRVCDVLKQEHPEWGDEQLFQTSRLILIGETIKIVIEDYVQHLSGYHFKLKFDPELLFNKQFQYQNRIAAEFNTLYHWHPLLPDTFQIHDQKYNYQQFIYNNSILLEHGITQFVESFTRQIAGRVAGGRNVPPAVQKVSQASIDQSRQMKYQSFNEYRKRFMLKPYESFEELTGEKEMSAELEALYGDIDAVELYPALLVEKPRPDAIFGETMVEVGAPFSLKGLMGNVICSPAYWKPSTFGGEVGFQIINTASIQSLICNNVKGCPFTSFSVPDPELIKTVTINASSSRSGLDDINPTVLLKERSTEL

[2] = biological target: Prostaglandin G/H synthase 1 (Homo sapiens, UniProt P23219); experiment: Inhibition of COX1 in human whole blood assessed as TxB2 production after 1 hr; format: tissue-based
[3] = Stability in human whole blood at 100 uM after 24 hrs; format: ADME, tissue-based; settings: read-out: Stability
Summary of the method: (§1)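 Compound incubated at 37 ± 0.5 °C in human serum or human whole blood. Aliquots taken at set times were diluted 1:2 with acetonitrile containing 0.1% TFA to deproteinize, then sonicated, vortexed, centrifuged 15 min at 2150 × g and filtered.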

Rattus norvegicus [4] = species on record: Rattus norvegicus; experiment: Vasodilation of phenylephrine-induced contraction in Wistar rat aorta in the presence of ODQ; format: functional
Summary of the method: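 Rat aortic strips (male Wistar, 180-200 g) were equilibrated 120 min. 1 μM ODQ (sGC inhibitor) was added to the bath 5 min before contraction with 1 μM L-phenylephrine. At plateau, cumulative vasodilator concentrations were added. Isometric relaxation was recorded and given as EC50 ± SE (μM).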

[5] = Stability in human serum at 100 uM after 24 hrs; format: ADME, cell-free; settings: read-out: Stability
Summary of the method: as §1

Rattus norvegicus [6] = species on record: Rattus norvegicus; experiment: Vasodilation of phenylephrine-induced contraction in Wistar rat aorta; format: functional
Summary of the method: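 Thoracic aortic strips from male Wistar rats (180-200 g) were equilibrated 120 min and precontracted with 1 μM L-phenylephrine. At plateau, cumulative concentrations of vasodilator were added, with DMSO as vehicle. Relaxation was recorded isometrically and reported as EC50 ± SE (μM).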

Rattus norvegicus [7] = species on record: Rattus norvegicus; experiment: Vasodilation of phenylephrine-induced contraction in Wistar rat aorta in the presence of HbO2; format: functional

Sequence of Prostaglandin G/H synthase 1 (P23219 whole entry): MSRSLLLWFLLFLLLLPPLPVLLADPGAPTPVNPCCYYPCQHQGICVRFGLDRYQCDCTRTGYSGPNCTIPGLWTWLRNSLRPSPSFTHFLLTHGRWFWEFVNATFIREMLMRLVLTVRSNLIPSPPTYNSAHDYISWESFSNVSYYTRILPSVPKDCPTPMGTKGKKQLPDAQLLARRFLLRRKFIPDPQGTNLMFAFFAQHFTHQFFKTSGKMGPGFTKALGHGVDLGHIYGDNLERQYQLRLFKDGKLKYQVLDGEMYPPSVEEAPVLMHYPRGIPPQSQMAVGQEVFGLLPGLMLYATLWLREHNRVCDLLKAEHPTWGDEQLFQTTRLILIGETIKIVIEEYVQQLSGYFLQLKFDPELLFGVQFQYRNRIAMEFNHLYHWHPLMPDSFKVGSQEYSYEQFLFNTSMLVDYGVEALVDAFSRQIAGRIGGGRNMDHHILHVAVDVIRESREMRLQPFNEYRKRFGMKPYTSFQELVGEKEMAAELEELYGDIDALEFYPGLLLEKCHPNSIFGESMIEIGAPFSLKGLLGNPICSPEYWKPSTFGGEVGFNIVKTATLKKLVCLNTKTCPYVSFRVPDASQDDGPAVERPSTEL

| IC50 [1] | IC50 [2] | remaining at 24 h, 100 µM [3] | EC50 (Rattus norvegicus [4]) | remaining at 24 h, 100 µM [5] | EC50 (Rattus norvegicus [6]) | Structure (SMILES) | EC50 (Rattus norvegicus [7]) |
| --- | --- | --- | --- | --- | --- | --- | --- |
| 20 µM | > 100 µM |  |  |  |  | NS(=O)(=O)c1ccc(-n2cnc(Cl)c2-c2ccc(OCCO)c(F)c2)cc1 |  |
|  | > 100 µM | 58.8% | 12 µM | > 98% | 51 nM | NS(=O)(=O)c1ccc(-n2cnc(Cl)c2-c2ccc(OCCO[N+](=O)[O-])c(F)c2)cc1 |  |
|  | 1.9 µM |  | 25 µM |  |  | COc1ccc(-c2c(Cl)ncn2-c2ccc(S(N)(=O)=O)cc2)cc1F [CIMICOXIB] |  |
| 14 µM | > 100 µM | 60.6% | 6.3 µM | > 98% | 78 nM | CS(=O)(=O)c1ccc(-n2cnc(Cl)c2-c2ccc(OCCCO[N+](=O)[O-])c(F)c2)cc1 |  |
| 0.09 µM | 5.8 µM |  | 24 µM |  |  | COc1ccc(-c2c(Cl)ncn2-c2ccc(S(C)(=O)=O)cc2)cc1F |  |
|  | > 100 µM | 53.3% | 6.5 µM | > 98% | 21 nM | CS(=O)(=O)c1ccc(-n2cnc(Cl)c2-c2ccc(OCCO[N+](=O)[O-])c(F)c2)cc1 |  |
| > 100 µM | > 100 µM |  |  |  |  | CS(=O)(=O)c1ccc(-n2cnc(Cl)c2-c2ccc(OCCCO)c(F)c2)cc1 |  |
| > 100 µM | > 100 µM |  |  |  |  | NS(=O)(=O)c1ccc(-n2cnc(Cl)c2-c2ccc(OCCCO)c(F)c2)cc1 |  |
| 16 µM | > 100 µM | 64.1% | 18 µM | > 98% | 100 nM | NS(=O)(=O)c1ccc(-n2cnc(Cl)c2-c2ccc(OCCCO[N+](=O)[O-])c(F)c2)cc1 |  |
| 56 µM | > 100 µM |  |  |  |  | CS(=O)(=O)c1ccc(-n2cnc(Cl)c2-c2ccc(OCCO)c(F)c2)cc1 |  |

| Structure (SMILES) | IC50 [1] | IC50 [2] | remaining at 24 h, 100 µM [3] | EC50 (Rattus norvegicus [4]) | remaining at 24 h, 100 µM [5] | EC50 (Rattus norvegicus [6]) | EC50 (Rattus norvegicus [7]) |
| --- | --- | --- | --- | --- | --- | --- | --- |
| CS(=O)(=O)c1ccc(-n2cnc(Cl)c2-c2ccc(OCC(CO[N+](=O)[O-])O[N+](=O)[O-])c(F)c2)cc1 (centres undefined) | 76 µM | > 100 µM | 43.6% | > 100 µM | > 97% |  | 0.061 µM |
| O=[N+]([O-])O[C@H]1CO[C@H]2[C@@H]1OC[C@H]2O[N+](=O)[O-] [ISOSORBIDE DINITRATE] |  |  |  | > 100 µM |  | 4700 nM | 55 µM |
